Activity calls are given as the source filed them. The rule behind the calls is not given here.

The test system of data set [1] is MDA-MB-435 (Homo sapiens). The experiment in a line: Antitumor activity against human MDA-MB-435 cells xenografted in SCID mouse assessed as tumor growth inhibition at 10 mg/kg, iv administered weekly for 21 days and measured every 3 days. The settings on record: time 21.0 day. Background: In xenograft studies the graft and the host belong to different species.
Data set [2] is described as follows: Toxicity against SCID mouse xenografted with human MDA-MB-231 cells assessed as change in body weight at 10 mg/kg, iv administered weekly for 21 days and measured every 3 days. The data set is classed as organism-based. The settings on record: in vivo, 504 h, time 21 day. The method in brief:
(§1)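 Exponential-phase cells washed and injected subcutaneously (5 × 10^6 cells in 100 μL) into 5–6-week SCID mice. At 150–200 mm3, mice randomised to groups of 6. Oral dosing daily in water with 25% PEG400 and 5% DMSO; paclitaxel 10 mg/kg weekly by tail vein. Body weight measured every 3 days and side effects checked daily.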

Data set [3] relates to MDA-MB-231. The experiment in a line: Antitumor activity against human MDA-MB-231 cells xenografted in SCID mouse assessed as tumor growth inhibition at 10 mg/kg, iv administered weekly for 21 days and measured every 3 days. The data set is classed as functional, organism-based. Conditions: time 21.0 day. The method in brief: (§2)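 SCID mice (5−6 weeks) injected subcutaneously with 100 μL of cells at 5 × 10^7/mL. At 150−200 mm3 mice randomized, 6 per group. Oral compounds given in water with 25% PEG400 plus 5% DMSO; paclitaxel given 10 mg/kg/week iv. Tumor volume a×b²/2 and body weight measured every 3 days. Inhibition rate (c−d)/c×100% against vehicle control.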

A short description of data set [4]: Toxicity against SCID mouse xenografted with human MDA-MB-435 cells assessed as change in body weight at 10 mg/kg, iv administered weekly for 21 days and measured every 3 days. Conditions: in vivo, 504 h, time 21 day. The data set is classed as organism-based. The method in brief:
as §1

For data set [5], the system named is MDA-MB-435. The experiment in a line: Antitumor activity against human MDA-MB-435 cells xenografted in SCID mouse assessed as tumor growth inhibition at 40 mg/kg, po QD for 21 days and measured every 3 days. The data set is classed as functional. The settings on record: dose 40.0 mg/kg/day, time 21.0 day. The method in brief:
as §2

Data set [6] concerns MDA-MB-231. As to the kind of experiment: Antiproliferative activity against human MDA-MB-231 cells assessed as reduction in cell viability incubated for 72 hrs by MTT assay. It is filed as functional, cell-based. The settings on record: MDA-MB-231, 72 h. The method in brief:
(§3)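 MTT viability assay. ATCC cell lines were grown in designated medium with 10% FBS at 37 °C, 5% CO2. Cells seeded at 1500−30000 per well and incubated 24 h, then exposed to compound (0−10 μg/mL) for 72 h. MTT added for 2−4 h. Formazan dissolved in DMSO (adherent) or acidified SDS overnight (suspension), absorbance read at 570 nm. Triplicates; IC50 calculated.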

Data set [7] deals with MDA-MB-231. As to the kind of experiment: Increase in cleaved caspase-3 level in human MDA-MB-231 cells at 0.03 to 0.3 uM incubated for 20 hrs by Western blot analysis. The data set is classed as functional, cell-based. Conditions: dose 0.03-0.3 µM. The method in brief:
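MDA-MB-231 cells given a concentration series for 20 h at 37 °C. Cells lysed in RIPA with protease cocktail, cleared at 12000 rpm, 4 °C. Protein quantified by Bradford, equal amounts run on SDS-PAGE, transferred to PVDF and immunoblotted.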
A general note: Immunoblotting shows a protein as a band on a membrane.

Data set [8] has as its system MDA-MB-231. The experiment in a line: Inhibition of ERK phosphorylation in human MDA-MB-231 cells at 0.03 to 0.3 uM incubated for 20 hrs by Western blot analysis. It is filed as cell-based. The settings on record: dose 0.03-0.3 µM. The method in brief:
(§4)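 MDA-MB-231 cells treated with a series of concentrations for 20 h at 37 °C. Cells washed with ice-cold saline and lysed in RIPA buffer with protease cocktail. Lysates cleared at 12000 rpm for 10 min at 4 °C and protein quantified by Bradford. Equal protein separated by SDS-PAGE, transferred to PVDF and probed with antibodies.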

Data set [9] concerns MDA-MB-231. The experiment in a line: Inhibition of Fra1 expression in human MDA-MB-231 cells at 0.03 to 0.3 uM incubated for 20 hrs by Western blot analysis. The settings on record: dose 0.03-0.3 µM. The data set is classed as functional, cell-based. The method in brief:
as §4

Data set [10] has as its system MDA-MB-231. As to the kind of experiment: Induction of apoptosis in human MDA-MB-231 cells assessed as necrotic cells at 0.1 uM incubated for 24 hrs by annexin V-FITC and propidium iodide staining based flow cytometry analysis (reference value: 0.2 %). It is filed as functional. On the technique in general: Flow cytometry measures light scatter and fluorescence of single cells or particles in a stream.

Data set [11] in a line: Toxicity in SCID mouse xenografted with MDA-MB-231 cells assessed as change in body weight at 40 mg/kg, po qd for 21 days and measured every 3 days. It is filed as organism-based. Conditions: in vivo, 504 h, dose 40 mg/kg/day, time 21 day. The method in brief:
as §1

In data set [12] the test system is MDA-MB-231. The experiment in a line: Inhibition of colony formation in human MDA-MB-231 cells at 0.1 uM treated for 12 days by crystal violet staining based visual analysis. The data set is classed as functional, cell-based. Conditions: time 12.0 day. The method in brief: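 MDA-MB-231 cells seeded at 5000 per well in six-well plates and treated the next day, with drug-containing medium replaced every 4 days. After 12 days, colonies fixed with methanol and stained with crystal violet, then photographed.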

Data set [13] has as its system MDA-MB-231. The experiment in a line: Inhibition of MEK phosphorylation in human MDA-MB-231 cells at 0.03 to 0.3 uM incubated for 20 hrs by Western blot analysis. It is filed as cell-based. Conditions: dose 0.03-0.3 µM. The method in brief:
as §4

Data set [14] relates to HepG2. As to the kind of experiment: Antiproliferative activity against human HepG2 cells assessed as reduction in cell viability incubated for 72 hrs by MTT assay. The data set is classed as ADME, cell-based. Conditions: HepG2, 72 h.
In data set [15] the test system is MDA-MB-435. As to the kind of experiment: Antiproliferative activity against human MDA-MB-435 cells assessed as reduction in cell viability incubated for 72 hrs by MTT assay. The data set is classed as functional, cell-based. Conditions: MDA-MB-435, 72 h. The method in brief:
as §3

Data set [16] concerns MDA-MB-231. The experiment in a line: Antimigratory activity against human MDA-MB-231 cells assessed as inhibition of cell migration at 0.3 uM incubated for 20 hrs by wound healing assay. The data set is classed as functional, cell-based. The method in brief: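 MDA-MB-231 monolayer grown to confluence, scratched with a sterile pipet tip, rinsed with physiological saline, then given DMEM containing vehicle or compound. Wound imaged after 20 h to assess migration.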

In data set [17] the test system is MDA-MB-231. The experiment in a line: Induction of apoptosis in human MDA-MB-231 cells assessed as late apoptotic cells at 0.1 uM incubated for 24 hrs by annexin V-FITC and propidium iodide staining based flow cytometry analysis (reference value: 0.85 %). The data set is classed as functional.
Data set [18] has as its system MDA-MB-231. As to the kind of experiment: Induction of apoptosis in human MDA-MB-231 cells assessed as early apoptotic cells at 0.1 uM incubated for 24 hrs by annexin V-FITC and propidium iodide staining based flow cytometry analysis (reference value: 2 %). The data set is classed as functional.
Data set [19] relates to MDA-MB-231. The experiment in a line: Antitumor activity against human MDA-MB-231 cells xenografted in SCID mouse assessed as tumor growth inhibition at 40 mg/kg, po qd for 21 days and measured every 3 days. The data set is classed as functional. The settings on record: dose 40.0 mg/kg/day, time 21.0 day. The method in brief: as §2
Data set [20] has as its system MDA-MB-231. The experiment in a line: Inhibition of Fra1 phosphorylation in human MDA-MB-231 cells at 0.03 to 0.3 uM incubated for 20 hrs by Western blot analysis. Conditions: dose 0.03-0.3 µM. It is filed as functional, cell-based. The method in brief:
as §4

Data set [21] concerns MDA-MB-231. As to the kind of experiment: Induction of apoptosis in human MDA-MB-231 cells assessed as live cells at 0.1 uM incubated for 24 hrs by annexin V-FITC and propidium iodide staining based flow cytometry analysis (reference value: 96.95 %). The data set is classed as functional.

As for `CC(=O)O[C@H]1C(=O)[C@@]2(C)[C@H]([C@H](OC(=O)c3ccccc3)[C@]3(O)C[C@H](OC(=O)[C@H](O)[C@@H](NC(=O)c4ccccc4)c4ccccc4)C(C)=C1C3(C)C)[C@]1(OC(C)=O)CO[C@@H]1C[C@@H]2O` [PACLITAXEL], the outcome in [1] and in data set [3] was Active. Further, the Activity entry in [2] and in data set [4] was “Non-Toxic” in each case.
For `Cc1nc(Nc2ncc(C(=O)Nc3c(C)cccc3Cl)s2)cc(N2CCN(CCO)CC2)n1.O` [DASATINIB], the inhibition entry in [5], in data set [8], in data set [9], in [12], in data set [13] and in data set [20] was “Active” each time. Besides, the IC50 (in general, the concentration that inhibits the measured activity by half) came out at 0.112 µM in data set [6], 7.5 µM in [14] and 5.15 µM in data set [15]. For the same compound, the result in data set [7], in [16] and in data set [19] was Active. The Activity was 0.34% in [10]; “Non-Toxic” in data set [11]; 2.45% in [17]; 4.24% in data set [18]; 92.97% in data set [21].

Source of the values: ChEMBL document CHEMBL4765233, “From Lead to Drug Candidate: Optimization of 3-(Phenylethynyl)-1H-pyrazolo[3,4-d]pyrimidin-4-amine Derivatives as Agents for the Treatment of Triple Negative Breast Cancer” (J Med Chem, 2016).
